High-throughput results as filed in PubChem BioAssay.
ASAP1 inh: inhibitors of human ASAP1 ArfGAP activity. ASAP1-stimulated ARF1 GTP hydrolysis, GDP FP detection. Q9ULH1. 360,000 tested, 0.19% active. inhibition, % at 16.5 µM. AID 624377; in the data active = inhibition above about 25%
Target sequence (Q9ULH1 325-724 limits assumed): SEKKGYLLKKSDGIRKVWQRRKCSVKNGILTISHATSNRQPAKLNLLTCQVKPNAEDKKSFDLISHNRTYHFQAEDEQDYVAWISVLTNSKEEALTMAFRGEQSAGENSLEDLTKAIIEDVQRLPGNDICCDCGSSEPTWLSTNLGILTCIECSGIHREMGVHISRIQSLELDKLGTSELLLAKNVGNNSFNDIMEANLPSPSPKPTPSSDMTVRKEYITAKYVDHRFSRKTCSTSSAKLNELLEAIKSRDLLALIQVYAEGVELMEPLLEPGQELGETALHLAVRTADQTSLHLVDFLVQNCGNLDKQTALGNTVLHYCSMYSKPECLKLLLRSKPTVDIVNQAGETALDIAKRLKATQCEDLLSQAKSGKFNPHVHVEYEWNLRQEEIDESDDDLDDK
TCR CD3 inh: human TCR-CD3 binding inhibition; 360,000 tested, 0.37% active; TAMRA-labeled TCR probe fluorescence, biochemical; inhibition, % at 9.4 µM; in the data active = inhibition above about 19%;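 note: recombinant mutant TCR 2C K166C tagged with TAMRA read by polarization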
MBD2 DNA inh: inhibitors of human MBD2 binding to methylated oligonucleotide. TR-FRET. 370,000 tested, 0.31% active. inhibition, % at 4.4 µM; in the data active = inhibition above about 13%
LEDGF integ inh: blocks HIV-1 LEDGF/p75-dependent DNA integration; 370,000 tested, 0.64% active; inhibition, % at 3.7 µM; TR-FRET IN-LEDGF/p75 DNA integration, Eu/Cy5;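 active = inhibition above the screen-wide mean plus 3 SD, cut at about 13% in these data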;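 note: signal is the Cy5 over europium emission ratio at 671 and 618 nm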
ARFGAP1 inhibitor: rat ARFGAP1 inhibition. 360,000 tested, 0.26% active. AID 651572. Q62848. Arfgap1-stimulated ARF1 GTP hydrolysis, GDP FP detection. inhibition, % at 16.5 µM;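 active = inhibition above a per-plate limit, mean inhibition of low control wells plus 3 SD, cut at about 25% in these data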
Target sequence (Q62848 1-136 limits assumed): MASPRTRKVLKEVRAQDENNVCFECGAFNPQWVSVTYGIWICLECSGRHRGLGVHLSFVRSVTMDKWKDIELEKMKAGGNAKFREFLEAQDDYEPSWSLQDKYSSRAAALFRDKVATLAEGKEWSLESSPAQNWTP
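Material: rat Arfgap1 GAP domain (His6, aa 1-136), purified enzyme. Also added: human ARF1(Δ1-17)-GTP substrate. Compound dosing: 16.5 µM single point, 1.26% DMSO. Timing: enzyme reaction 120 min at 25 °C after 20 min preincubation. Signal: GDP detection by fluorescence polarization. Read-out basis: percent inhibition of GAP-stimulated GDP formation, scaled between DMSO and no-Arfgap1 medians.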
UHRF1 MBD2 ctr: human UHRF1 methylated DNA binding inhibitors; UHRF1 binding to methylated oligo, TR-FRET; Q96T88; AID 687016; 370,000 tested, 0.75% active; inhibition, % at 4.4 µM; in the data active = inhibition above about 21%;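 note: UHRF1 SRA domain binding a hemimethylated CpG hairpin DNA probe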
ASAP1 GAP conf: ASAP1 inhibition confirmed | ASAP1-stimulated Arf1 GTPase, GDP fluorescence polarization | shares compounds with ASAP1 inh | inhibition, % at 16.5 µM | 620 tested, 37% active;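 active = mean inhibition over triplicates exceeds the hit threshold derived for the earlier primary screening run, cut at about 25% in these data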
Numbers stand for hits; - = inactive; . = no result shown; ! = repeats disagree. Only some compounds are listed: those with a hit (about 2% of all), similar ones and a draw of the others.

SMILES | ASAP1 inh | TCR CD3 inh | MBD2 DNA inh | LEDGF integ inh | ARFGAP1 inhibitor | UHRF1 MBD2 ctr | ASAP1 GAP conf
CCCc1nc2ccc(NC(C)=O)cc2c(=O)n1Cc1ccc(Cl)cc1 | 27.6 | - | - | - | - | - | -
N=C(N)c1ccc(N)cc1 | - | - | - | - | - | - | .
O=C(Nc1ccc2ccccc2c1)C(=O)C1C(=O)Nc2ccccc21 (configuration not stated) | 25.1 | - | - | - | - | - | -
Cc1nc(SCC(=O)Nc2c(C)nn(C)c2C)c2cnn(-c3ccccc3)c2n1 | 25 | - | - | - | - | - | -
CCN1CCN(Cc2ccc(NC(=O)c3cc(NC(=O)c4cc5cccc(OC)c5o4)cc(OC)c3)cc2C(F)(F)F)CC1 | 29.3! | - | - | - | - | - | 49.4
O=C(Nc1ccccc1Br)C(=O)N1CCCC1 | - | - | - | - | - | - | .
Cc1ccsc1C(=O)OCC(=O)NC1CCCCC1 | 29.3 | - | - | - | - | - | -
Cn1nc(C(C)(C)C)cc1NC(=O)C1(C)CCN1C(=O)C1(c2ccccc2)CC1 (configuration not stated) | 25.4 | - | - | - | - | - | -
CCn1nc(NC(=O)c2ccncc2)c2cc3ccc(C)cc3nc21 | 24.7 | - | - | - | - | - | -
CCN(CC#CCC(O)(c1ccccc1)C1CCCC1)C(C)C (configuration not stated) | - | - | - | - | - | - | .
O=C(Cn1c(Cn2c(-c3cnccn3)nc3ccccc32)nc2ccccc21)c1ccc(OC(F)(F)F)cc1 | - | - | - | - | - | - | .
CCc1c(C)sc(NC(=O)OC)c1C(N)=O | - | - | - | - | - | - | .
CC1(C)Cc2nc3sc4c(=O)n(CC(=O)NCc5ccco5)cnc4c3cc2CO1 | 25.2 | - | - | - | - | - | -
COc1ccc(S[C@]2(C(=O)N3CCCC3)CC(=O)N(c3ccccc3OC)[C@@H]2c2ccc(OC)cc2)cc1 | . | . | - | - | . | - | .
COc1ccc(NC(=O)COC(=O)C2CCN(S(=O)(=O)c3cccs3)CC2)cc1OC | - | - | - | - | - | - | .
COc1cccc(-c2onc3ccc(C(=O)/C=C/N(C)C)cc23)c1 | 35.5 | - | - | - | - | - | 51.3
N#Cc1ccc(C(=O)OCC(=O)Nc2cccc(S(=O)(=O)NC3=NCCC3)c2)cc1 | - | - | - | - | - | - | .
COc1cc2c3nnc(-c4ccc(F)cc4)c-3cn(Cc3cccc(C)c3)c2cc1OC | 123 | - | - | - | - | - | 181
Cc1cc(C)c2c(c1)NC(C(=O)O)C1CC=CC21 (configuration not stated) | 38.4 | 28.6 | 15.5 | 31.2 | 29.7 | 39.2 | 35.4
Cc1cccc(C)c1-n1nnnc1C1(C)CN(S(C)(=O)=O)CC(=O)N1Cc1ccc(F)cc1 (configuration not stated) | . | . | - | - | . | - | .
Cc1cc2cc(C#N)c(NCCNC(=S)NCCCN3CCOCC3)nc2cc1C | - | - | - | - | - | - | .
CC(C)(C)C(=O)NC1CCCCN(Cc2ccc(Cl)cc2)C1=O (configuration not stated) | . | . | - | - | . | - | .
CCOC(=O)c1csc(NC(=O)C2CCCN(S(=O)(=O)c3ccccc3)C2)n1 (configuration not stated) | . | . | - | - | . | - | .
Clc1cccc(CNC2CCC23CCCCC3)c1 (configuration not stated) | . | . | - | - | . | - | .
COc1ccc(C2CC(c3ccc(C)cc3)=NN2C(=O)c2ccccc2)cc1 (configuration not stated) | - | - | - | - | - | - | .
SMILES | ASAP1 inh | TCR CD3 inh | MBD2 DNA inh | LEDGF integ inh | ARFGAP1 inhibitor | UHRF1 MBD2 ctr | ASAP1 GAP conf
O=C1c2cc(CO)cc(O)c2C(=O)c2c(O[C@@H]3OC(CO)[C@@H](O)[C@@H](O)[C@@H]3O)cccc21 (some centres not stated) | - | - | - | - | - | - | .
COc1ccc(C(=O)NC(=S)Nc2ccc3oc(=O)ccc3c2)cc1 | 59.0 | - | - | - | - | - | 78.5
CC1Sc2ccc(S(=O)(=O)CCC(=O)NCc3ccc(Cl)cc3)cc2NC1=O (configuration not stated) | - | - | - | - | - | - | .
CC1CN(S(=O)(=O)c2ccc(NC(=O)c3cc(-c4ccccc4O)n[nH]3)cc2)CC(C)O1 (configuration not stated) | 25.9 | - | - | - | - | - | -
CC(NC(=O)c1ccc(CS(=O)(=O)c2ccc(Cl)cc2)o1)c1ccc2c(c1)OCCO2 (configuration not stated) | 27.1 | - | - | - | - | - | -
COc1ccccc1N(CC(=O)NC1CCCCC1)S(=O)(=O)c1cccs1 | - | - | - | - | - | - | .
CCOc1cccc(N(C(=O)CNC(=O)c2ccco2)C(C(=O)NCC2CCCO2)c2ccccc2)c1 (configuration not stated) | 25 | - | - | - | - | - | -
Cc1cc2c(cc1S(=O)(=O)N(C)Cc1ccccc1)OCC(=O)N2 | - | - | - | - | - | - | .
Cc1ccc(S(=O)(=O)NCCNc2ccc([N+](=O)[O-])cc2)cc1 | 29 | - | - | - | - | - | -
CC(Cc1cccs1)NC(=S)Nc1ccc(Cl)cc1 (configuration not stated) | 28.6 | - | - | - | - | - | -
O=C(Nc1ccc([N+](=O)[O-])cc1)Nc1ccc(OC(F)F)c(Cl)c1 | 26.7 | 40.3 | - | - | - | - | -
CCOC(=O)[C@]12CCCC=C1N(Cc1ccco1)C(=O)[C@H](CC(=O)N1CCOCC1)C2 | - | - | - | - | - | - | .
Fc1ccc(Nc2nc(-c3ccncc3)nc3ccccc23)cc1F | 38 | - | - | - | - | - | 36
Cc1ccc2c(c1)N(C(=O)CCC(=O)N1CCC(C(N)=O)CC1)CCO2 | - | - | - | - | - | - | .
O=c1c2ccccc2sn1-c1ccc(S(=O)(=O)N2CCCCC2)cc1 | 25 | - | - | - | - | - | -
CC1(C)CC2CC(C)(CN2S(=O)(=O)c2ccc(C(=O)Nc3ccc(Cl)c(S(=O)(=O)N4CCOCC4)c3)cc2)C1 (configuration not stated) | - | - | - | - | - | - | .
COC(=O)C1CN(Cc2ccc(Cl)cc2)CCS(=O)(=O)N1Cc1cn(Cc2ccc(Cl)cc2)nn1 (configuration not stated) | . | . | - | - | . | - | .
COc1cc(O)cc(/C=C/c2ccccc2)c1 | 27 | - | - | - | - | - | -
O=C(N/N=C/c1c(O)ccc2ccccc12)c1cccc(C(F)(F)F)c1 | 26.5 | - | - | - | - | - | -
CCN(Cc1cn(Cc2ccccc2)nn1)S(=O)(=O)c1ccc(F)cc1Br | . | . | - | - | . | - | .
